From ChEMBL document CHEMBL3526139, “Clinical pharmacokinetics, metabolism, and drug-drug interaction of carfilzomib” (Drug Metab Dispos, 2013)

Legend:
[1] = target: CYP3A (Homo sapiens, UniProt P08684+P20815+P24462+Q9HB55); experiment: Time-dependent inhibition of CYP3A in human liver microsomes assessed as testosterone 6-hydroxylation using testosterone as substrate by LC-MS/MS analysis; assay type: ADME; conditions: probe testosterone (6-hydroxylation)
In short: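 Pooled HLM (16 donors, mixed sex), 37°C, duplicate. IC50: carfilzomib 0.01–10 µM preincubated 30 min, then testosterone near Km (100 µM) at 0.1 mg/mL protein, 5 min, LC-MS/MS, relative to 0.5% acetonitrile control. KI/kinact: 0–8 µM preincubated 0–30 min with 2.5 mg/mL HLM plus NADPH-generating system, diluted 25-fold, testosterone 200 µM for 5 min.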

[2] = tested on: Plasma; experiment: Drug metabolism in plasma of human multiple myeloma patient assessed as morpholino-hPhe-Leu metabolite formation at 15 mg/m'2, iv administered as single dose measured within first 30 mins after end of drug infusion by LC-MS/MS analysis; assay type: ADME, organism-based; conditions: in vivo, 0.5 h
In short: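 Patients with multiple myeloma received a single 15 mg/m2 carfilzomib dose. Plasma was sampled pre-dose, at end of infusion, at 5, 15, 30 min and at 1, 1.5, 2, 4, 6, 24 h. Samples were protein-precipitated and analyzed by LC-MS/MS (metabolites 0.500–500 ng/mL) with deuterated internal standards.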

[3] = target: Cytochrome P450 3A4 (Homo sapiens, UniProt P08684); experiment: Decrease in CYP3A4 activity in human hepatocytes assessed as 6-betahydroxytestosterone formation using testosterone as substrate at 2.5 uM incubated for 3 days prior to substrate challenge for 30 mins by LC-MS/MS analysis; assay type: ADME, cell-based, Hepatocyte; conditions: 0.5 h
Cytochrome P450 3A4, sequence (P08684 whole entry): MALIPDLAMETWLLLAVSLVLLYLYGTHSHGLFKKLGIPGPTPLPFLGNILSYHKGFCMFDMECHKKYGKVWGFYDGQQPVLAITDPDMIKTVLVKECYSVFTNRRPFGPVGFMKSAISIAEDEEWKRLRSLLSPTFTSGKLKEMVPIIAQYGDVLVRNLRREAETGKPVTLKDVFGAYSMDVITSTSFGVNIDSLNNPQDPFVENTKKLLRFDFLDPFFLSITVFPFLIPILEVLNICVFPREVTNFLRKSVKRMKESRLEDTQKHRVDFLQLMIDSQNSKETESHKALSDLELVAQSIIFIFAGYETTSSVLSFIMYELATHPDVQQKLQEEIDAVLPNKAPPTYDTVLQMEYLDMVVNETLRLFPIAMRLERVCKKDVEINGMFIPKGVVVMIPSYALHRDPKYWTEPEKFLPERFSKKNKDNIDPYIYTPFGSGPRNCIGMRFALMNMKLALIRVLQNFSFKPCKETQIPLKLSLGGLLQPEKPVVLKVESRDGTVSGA
In short: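 Hepatocytes from 3 donors were plated on collagen I and cultured 2 days, then treated 3 days with carfilzomib (0.1–2.5 µM), 0.08% DMSO, rifampicin 20 µM or β-naphthoflavone 20 µM, renewed daily. Cells were then incubated in serum-free medium in triplicate with testosterone 200 µM (CYP3A, 30 min, 6β-hydroxytestosterone) or phenacetin 100 µM (CYP1A2, 60 min, acetaminophenol). Products were measured by LC-MS/MS and expressed relative to DMSO.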

[4] = Drug excretion in urine of iv dosed human patient with relapsed and refractory hematological malignancies assessed as morpholino-hPhe metabolite formation administered on days 1, 2, 8, 9, 15 and 16 of 28-day cycle over 2 to 10 mins by LC-MS/MS analysis; assay type: ADME, organism-based; conditions: in vivo
[5] = Half life in human patient with relapsed solid tumor at 20 mg/m'2, iv administered on days 1, 2, 8, 9, 15 and 16 of 28-day cycle over 2 to 10 mins measured on day 16 of cycle 1 by LC-MS/MS analysis; assay type: ADME, organism-based; conditions: in vivo
In short: (§1)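 Patients with relapsed solid tumors (n=3) received carfilzomib IV at 20 mg/m2. Plasma was sampled on Days 1 and 16 of Cycle 1 before dosing, at end of administration, and at 5, 15, 30 min and 1, 2, 4 h after. Samples underwent solid phase extraction and LC-MS/MS with d10-carfilzomib internal standard over 0.100–200 ng/mL. Parameters were derived noncompartmentally (constant IV infusion model) from actual elapsed time from infusion start.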

[6] = target: T1, Cytochrome P450 2C8 (Homo sapiens, UniProt P10632); experiment: Inhibition of CYP2C8 in human liver microsomes using amodiaquine as substrate after 5 mins by LC-MS/MS analysis; assay type: ADME
T1 sequence (P10632 whole entry): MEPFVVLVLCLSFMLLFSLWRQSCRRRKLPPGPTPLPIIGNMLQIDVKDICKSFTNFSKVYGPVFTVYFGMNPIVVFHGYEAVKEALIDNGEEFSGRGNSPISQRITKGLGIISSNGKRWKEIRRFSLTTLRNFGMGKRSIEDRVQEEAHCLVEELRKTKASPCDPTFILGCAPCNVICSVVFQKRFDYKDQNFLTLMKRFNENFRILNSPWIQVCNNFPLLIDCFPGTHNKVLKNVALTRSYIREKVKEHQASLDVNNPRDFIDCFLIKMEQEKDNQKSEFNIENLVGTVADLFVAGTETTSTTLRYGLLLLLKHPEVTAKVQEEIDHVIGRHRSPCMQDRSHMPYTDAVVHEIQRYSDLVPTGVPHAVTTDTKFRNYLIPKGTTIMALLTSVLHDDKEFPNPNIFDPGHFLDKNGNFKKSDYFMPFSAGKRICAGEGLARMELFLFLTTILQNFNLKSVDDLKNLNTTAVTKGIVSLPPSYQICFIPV
In short: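 Pooled HLM from 16 donors were incubated at 37°C in duplicate with carfilzomib 0.01–10 µM and probe substrate at about its Km. Substrates were phenacetin, amodiaquine, diclofenac, S-mephenytoin, dextromethorphan, testosterone and midazolam. Protein was 0.1 mg/mL, or 0.05 mg/mL with midazolam. Reactions ran 5 min without preincubation, then were quenched with acetonitrile. Metabolites were measured by LC-MS/MS relative to 0.5% acetonitrile controls.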

[7] = target: Cytochrome P450 3A (Homo sapiens, UniProt P08684+P20815+Q9HB55+P24462); experiment: Time-dependent inhibition of CYP3A in human liver microsomes assessed as testosterone 6-hydroxylation using testosterone as substrate measured after 25-fold diution by LC-MS/MS analysis in presence of NADPH; assay type: ADME
In short: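 Pooled HLM (16 donors, mixed gender) preincubated in duplicate with carfilzomib 0, 0.5, 1, 3, 5 and 8 µM plus NADPH-generating system (1 mM NADP, 5 mM glucose-6-phosphate, 1 unit/mL G6PDH) for 0–30 min. Microsomal protein in preincubation: 2.5 mg/mL (testosterone) or 1.25 mg/mL (midazolam). Aliquots then diluted 25-fold into 50 mM potassium phosphate, 3 mM MgCl2, 1 mM EDTA, pH 7.4. Residual activity measured over 5 min with testosterone 200 µM or midazolam 40 µM plus NADPH-generating mixture, 37°C. KI and kinact derived.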

[8] = AUC last in human patient with relapsed solid tumor at 20 mg/m'2, iv administered on days 1, 2, 8, 9, 15 and 16 of 28-day cycle over 2 to 10 mins measured on day 1 of cycle 1 by LC-MS/MS analysis; assay type: ADME, organism-based; parameters: route intravenous, time 0 - last; conditions: plasma; in short: as §1

In the case of `CC(C)C[C@H](NC(=O)[C@H](CCc1ccccc1)NC(=O)CN1CCOCC1)C(=O)N[C@@H](Cc1ccccc1)C(=O)N[C@@H](CC(C)C)C(=O)[C@@]1(C)CO1` [CARFILZOMIB], the Ki [1] is reported as 11 µM, the kinact [1] is reported as 0.00167 s⁻¹ and the Drug metabolism [2] is reported as “metabolite_detected”. The “inhibition (INH)” value [3] was 45%, the Drug excretion [4] was “metabolite_detected” and the half-life [5] was 1.1 h. For the same compound, the IC50 [6] was over 10 µM, the “inhibition (INH)” value [7] was “Active” and the AUC(0-t) [8] was 238 ng·h/mL.
